Assay results published in ChEMBL document CHEMBL3407479, “Structure-activity relationship for the oxadiazole class of antibiotics” (J Med Chem, 2015).
Converted amounts (≈) assume the structure as drawn.

Experiments:
[1] = Plasma protein binding in human at 10 uM after 6 hrs by equilibrium dialysis assay; type: ADME, cell-free
Bacillus licheniformis = assay: Antibacterial activity against Bacillus licheniformis ATCC 12759 after 16 to 20 hrs by broth microdilution method; type: functional
Staphylococcus aureus [2] = assay: Antibacterial activity against mecA-positive, ciprofloxacin/gentamicin/oxacillin/penicillin/linezolid-resistant Staphylococcus aureus NRS119 after 16 to 20 hrs by broth microdilution method; type: functional
Enterococcus faecium [3] = assay: Antibacterial activity against vancomycin-resistant Enterococcus faecium 106 clinical isolate after 16 to 20 hrs by broth microdilution method
HepG2 = assay: Cytotoxicity against human HepG2 cells assessed as cell viability after 16 hrs by XTT assay; type: cell-based; settings: HepG2, 16 h
Method in brief: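 HepG2 cells were run in triplicate in an XTT viability assay. IC50 was derived from the concentration–response data.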

Enterococcus faecalis [4] = assay: Antibacterial activity against vancomycin-resistant Enterococcus faecalis 99 clinical isolate after 16 to 20 hrs by broth microdilution method; type: functional
[5] = test system: Staphylococcus epidermidis; assay: Antibacterial activity against Staphylococcus epidermidis ATCC 35547 after 16 to 20 hrs by broth microdilution method; type: functional
Enterococcus faecium [6] = assay: Antibacterial activity against Enterococcus faecium NCTC 7171 after 16 to 20 hrs by broth microdilution method; type: functional
Staphylococcus aureus [7] = assay: Antibacterial activity against methicillin-sensitive Staphylococcus aureus ATCC 29213 after 16 to 20 hrs by broth microdilution method; type: functional
Bacillus cereus = assay: Antibacterial activity against Bacillus cereus ATCC 13061 after 16 to 20 hrs by broth microdilution method; type: functional
Enterococcus faecium [8] = assay: Antibacterial activity against vancomycin-susceptible Enterococcus faecium 119-39A clinical isolate after 16 to 20 hrs by broth microdilution method; type: functional
Enterococcus faecalis [9] = assay: Antibacterial activity against Enterococcus faecalis ATCC 29212 after 16 to 20 hrs by broth microdilution method; type: functional
Staphylococcus aureus [10] = assay: Antibacterial activity against mecA-positive, methicillin/oxacillin/tetracycline-resistant and vancomycin/linezolid susceptible Staphylococcus aureus COL after 16 to 20 hrs by broth microdilution method; type: functional
Enterococcus faecalis [11] = assay: Antibacterial activity against vancomycin-susceptible Enterococcus faecalis 201 clinical isolate after 16 to 20 hrs by broth microdilution method; type: functional
Streptococcus pyogenes = assay: Antibacterial activity against Streptococcus pyogenes ATCC 49399 after 16 to 20 hrs by broth microdilution method; type: functional
[12] = test system: Staphylococcus haemolyticus; assay: Antibacterial activity against Staphylococcus haemolyticus ATCC 29970 after 16 to 20 hrs by broth microdilution method; type: functional
Staphylococcus aureus [13] = assay: Antibacterial activity against vancomycin/methicillin-resistant Staphylococcus aureus VRS1 clinical isolate after 16 to 20 hrs by broth microdilution method; type: functional
Staphylococcus aureus [14] = assay: Antibacterial activity against mecA-positive, ciprofloxacin/gentamicin/oxacillin/penicillin/linezolid-resistant Staphylococcus aureus NRS120 after 16 to 20 hrs by broth microdilution method; type: functional
Streptococcus oralis = assay: Antibacterial activity against Streptococcus oralis ATCC 9811 after 16 to 20 hrs by broth microdilution method; type: functional
[15] = Plasma protein binding in human by equilibrium dialysis assay
Staphylococcus aureus [16] = assay: Antibacterial activity against mecA-positive, methicillin/oxacillin/tetracycline-resistant and vancomycin/linezolid susceptible Staphylococcus aureus ATCC 27660 after 16 to 20 hrs by broth microdilution method; type: functional
Staphylococcus aureus [17] = assay: Antibacterial activity against vancomycin/methicillin-resistant Staphylococcus aureus VRS2 clinical isolate after 16 to 20 hrs by broth microdilution method; type: functional
[18] = AUC (0 to 8 hrs) in ICR mouse at 50 mg/kg, iv; type: ADME, organism-based; parameters: time < 8 hr, dose 50 mg/kg, route intravenous; settings: plasma
Staphylococcus aureus [19] = assay: Antibacterial activity against methicillin-resistant Staphylococcus aureus ATCC 27660 in po dosed ICR mouse peritonitis infection model assessed as survival rate administered at 1 hr post infection; type: functional; settings: ATCC 27660, po
Method in brief: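 Female ICR mice, 6–8 weeks, given 0.5 mL ip of S. aureus (final 5×10^7 cfu/mL in 5% mucin). Six mice per dose level; a single oral dose at 1 h post-infection.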

Work on Fc1ccc(Oc2ccc(-c3noc(-c4n[nH]cc4Cl)n3)cc2)cc1 yielded a PPB [1] of 94.5%, an MIC (Bacillus licheniformis) greater than 128 µg/mL and an MIC (Staphylococcus aureus [2]) of 2 µg/mL (≈ 5.61 µM). It also gave an MIC (Enterococcus faecium [3]) greater than 128 µg/mL, an IC50 (HepG2) of 18.2 µg/mL (≈ 51 µM) and an MIC (Enterococcus faecalis [4]) greater than 128 µg/mL. The MIC [5] was greater than 128 µg/mL, the MIC (Enterococcus faecium [6]) was 32 µg/mL (≈ 89.7 µM) and the MIC (Staphylococcus aureus [7]) was 1 µg/mL (≈ 2.8 µM). It also gave an MIC (Bacillus cereus) greater than 128 µg/mL, an MIC (Enterococcus faecium [8]) greater than 128 µg/mL and an MIC (Enterococcus faecalis [9]) greater than 128 µg/mL. For the same compound, the MIC (Staphylococcus aureus [10]) was greater than 128 µg/mL, the MIC (Enterococcus faecalis [11]) was greater than 128 µg/mL and the MIC (Streptococcus pyogenes) was greater than 128 µg/mL. It also gave an MIC [12] greater than 128 µg/mL, an MIC (Staphylococcus aureus [13]) of 1 µg/mL (≈ 2.8 µM) and an MIC (Staphylococcus aureus [14]) of 64 µg/mL (≈ 179 µM). For the same compound, the MIC (Streptococcus oralis) was greater than 128 µg/mL.
CO[C@H]1/C=C/O[C@@]2(C)Oc3c(C)c(O)c4c(O)c(c(/C=N/N5CCN(C)CC5)c(O)c4c3C2=O)NC(=O)/C(C)=C\C=C\[C@H](C)[C@H](O)[C@@H](C)[C@@H](O)[C@@H](C)[C@H](OC(C)=O)[C@@H]1C [RIFAMPIN] gave a fraction unbound [15] of less than 0.09.
With CC(C)Nc1c[nH]nc1-c1nc(-c2ccc(Oc3ccc(C(F)(F)F)cc3)cc2)no1 the PPB [1] was 91.6%, the MIC (Bacillus licheniformis) was greater than 128 µg/mL and the MIC (Staphylococcus aureus [2]) was 2 µg/mL (≈ 4.66 µM). It also gave an MIC (Enterococcus faecium [3]) greater than 128 µg/mL, an IC50 (HepG2) of 3.9 µg/mL (≈ 9.08 µM) and an MIC (Enterococcus faecalis [4]) greater than 128 µg/mL. It also gave an MIC [5] greater than 128 µg/mL, an MIC (Enterococcus faecium [6]) of 32 µg/mL (≈ 74.5 µM) and an MIC (Staphylococcus aureus [7]) of 0.5 µg/mL (≈ 1.16 µM). The MIC (Bacillus cereus) was greater than 128 µg/mL, the MIC (Enterococcus faecium [8]) was greater than 128 µg/mL and the MIC (Enterococcus faecalis [9]) was greater than 128 µg/mL. For the same compound, the MIC (Staphylococcus aureus [10]) was greater than 128 µg/mL, the MIC (Enterococcus faecalis [11]) was greater than 128 µg/mL and the MIC (Streptococcus pyogenes) was greater than 128 µg/mL. For the same compound, the MIC [12] was greater than 128 µg/mL, the MIC (Staphylococcus aureus [16]) was 0.5 µg/mL (≈ 1.16 µM) and the MIC (Staphylococcus aureus [13]) was 1 µg/mL (≈ 2.33 µM). It also gave an MIC (Staphylococcus aureus [14]) greater than 128 µg/mL, an MIC (Streptococcus oralis) greater than 128 µg/mL and an MIC (Staphylococcus aureus [17]) of 4 µg/mL (≈ 9.32 µM).
In the case of Oc1ccc(-c2nc(-c3ccc(Oc4ccc(C(F)(F)F)cc4)cc3)no2)cc1, the PPB [1] was 99.9%, the MIC (Bacillus licheniformis) was 2 µg/mL (≈ 5.02 µM) and the MIC (Staphylococcus aureus [2]) was 2 µg/mL (≈ 5.02 µM). For the same compound, the MIC (Enterococcus faecium [3]) was 2 µg/mL (≈ 5.02 µM), the IC50 (HepG2) was 25.8 µg/mL (≈ 64.8 µM) and the MIC (Enterococcus faecalis [4]) was 2 µg/mL (≈ 5.02 µM). It also gave an MIC [5] of 2 µg/mL (≈ 5.02 µM), an MIC (Enterococcus faecium [6]) of 2 µg/mL (≈ 5.02 µM) and an MIC (Staphylococcus aureus [7]) of 1 µg/mL (≈ 2.51 µM). The MIC (Bacillus cereus) was 2 µg/mL (≈ 5.02 µM), the MIC (Enterococcus faecium [8]) was 1 µg/mL (≈ 2.51 µM) and the MIC (Enterococcus faecalis [9]) was 2 µg/mL (≈ 5.02 µM). The MIC (Staphylococcus aureus [10]) was 2 µg/mL (≈ 5.02 µM), the MIC (Enterococcus faecalis [11]) was 2 µg/mL (≈ 5.02 µM) and the MIC (Streptococcus pyogenes) was 32 µg/mL (≈ 80.3 µM). For the same compound, the MIC [12] was 2 µg/mL (≈ 5.02 µM), the MIC (Staphylococcus aureus [16]) was 2 µg/mL (≈ 5.02 µM) and the MIC (Staphylococcus aureus [13]) was 2 µg/mL (≈ 5.02 µM). The MIC (Staphylococcus aureus [14]) was 2 µg/mL (≈ 5.02 µM), the MIC (Streptococcus oralis) was 32 µg/mL (≈ 80.3 µM) and the MIC (Staphylococcus aureus [17]) was 2 µg/mL (≈ 5.02 µM). It also gave an AUC(0-t) at 8 h [18] of 44200 ng·h/mL.
Compound CC(=O)NC[C@H]1CN(c2ccc(N3CCOCC3)c(F)c2)C(=O)O1 [LINEZOLID] has an MIC (Bacillus licheniformis) of 1 µg/mL (≈ 2.96 µM), an MIC (Staphylococcus aureus [2]) of 32 µg/mL (≈ 94.9 µM) and an MIC (Enterococcus faecium [3]) of 1 µg/mL (≈ 2.96 µM). For the same compound, the ED50 (Staphylococcus aureus [19]) was 2.8 mg/kg, the MIC [5] was 1 µg/mL (≈ 2.96 µM) and the MIC (Enterococcus faecium [6]) was 2 µg/mL (≈ 5.93 µM). For the same compound, the MIC (Bacillus cereus) was 1 µg/mL (≈ 2.96 µM), the MIC (Enterococcus faecium [8]) was 2 µg/mL (≈ 5.93 µM) and the MIC (Streptococcus pyogenes) was 1 µg/mL (≈ 2.96 µM). It also gave an MIC [12] of 2 µg/mL (≈ 5.93 µM), an MIC (Staphylococcus aureus [14]) of 32 µg/mL (≈ 94.9 µM) and an MIC (Streptococcus oralis) of 1 µg/mL (≈ 2.96 µM).
Work on CN[C@H](CC(C)C)C(=O)N[C@H]1C(=O)N[C@@H](CC(N)=O)C(=O)N[C@H]2C(=O)N[C@H]3C(=O)N[C@H](C(=O)N[C@H](C(=O)O)c4cc(O)cc(O)c4-c4cc3ccc4O)[C@H](O)c3ccc(c(Cl)c3)Oc3cc2cc(c3O[C@@H]2O[C@H](CO)[C@@H](O)[C@H](O)[C@H]2O[C@H]2C[C@](C)(N)[C@H](O)[C@H](C)O2)Oc2ccc(cc2Cl)[C@H]1O [VANCOMYCIN] yielded an MIC (Enterococcus faecium [3]) of 256 µg/mL (≈ 177 µM), an MIC [5] of 16 µg/mL (≈ 11 µM) and an MIC (Enterococcus faecalis [9]) of 2 µg/mL (≈ 1.38 µM). It also gave an MIC (Streptococcus pyogenes) of 0.6 µg/mL (≈ 0.414 µM).
Work on Cc1onc(-c2ccccc2)c1C(=O)N[C@@H]1C(=O)N2[C@@H]1SC(C)(C)[C@@H]2C(=O)O [OXACILLIN] yielded a fraction unbound [15] of less than 0.09.
FC(F)(F)c1ccc(Oc2ccc(-c3noc(-c4n[nH]cc4Cl)n3)cc2)cc1 showed a PPB [1] of 97.8%, an MIC (Bacillus licheniformis) greater than 128 µg/mL and an MIC (Enterococcus faecium [3]) greater than 128 µg/mL. It also gave an IC50 (HepG2) of 24.1 µg/mL (≈ 59.3 µM), an MIC (Enterococcus faecalis [4]) greater than 128 µg/mL and an MIC [5] greater than 128 µg/mL. The MIC (Enterococcus faecium [6]) was 16 µg/mL (≈ 39.3 µM), the MIC (Bacillus cereus) was greater than 128 µg/mL and the MIC (Enterococcus faecium [8]) was greater than 128 µg/mL. For the same compound, the MIC (Enterococcus faecalis [9]) was greater than 128 µg/mL, the MIC (Staphylococcus aureus [10]) was greater than 128 µg/mL and the MIC (Enterococcus faecalis [11]) was greater than 128 µg/mL. It also gave an MIC (Streptococcus pyogenes) greater than 128 µg/mL, an MIC [12] greater than 128 µg/mL and an MIC (Staphylococcus aureus [16]) of 2 µg/mL (≈ 4.92 µM). The MIC (Staphylococcus aureus [13]) was 1 µg/mL (≈ 2.46 µM), the MIC (Staphylococcus aureus [14]) was 64 µg/mL (≈ 157 µM) and the MIC (Streptococcus oralis) was greater than 128 µg/mL. It also gave an MIC (Staphylococcus aureus [17]) of 0.5 µg/mL (≈ 1.23 µM).
With CCCCCCCCCC(=O)N[C@@H](Cc1c[nH]c2ccccc12)C(=O)N[C@H](CC(N)=O)C(=O)N[C@@H](CC(=O)O)C(=O)N[C@@H]1C(=O)NCC(=O)N[C@@H](CCCN)C(=O)N[C@@H](CC(=O)O)C(=O)N[C@H](C)C(=O)N[C@@H](CC(=O)O)C(=O)NCC(=O)N[C@H](CO)C(=O)N[C@@H]([C@H](C)CC(=O)O)C(=O)N[C@@H](CC(=O)c2ccccc2N)C(=O)O[C@@H]1C the fraction unbound [15] was less than 0.09.
FC(F)(F)c1ccc(Oc2ccc(-c3noc(-c4n[nH]cc4NC4CCCCC4)n3)cc2)cc1 gave an MIC (Staphylococcus aureus [7]) of no less than 128 µg/mL.
